Experimental data taken from ChEMBL document CHEMBL3797067, “Part 3: Notch-sparing γ-secretase inhibitors: SAR studies of 2-substituted aminopyridopyrimidinones” (Bioorg Med Chem Lett, 2016).
Active and inactive are the calls of the source. The calls are words filed in the database; no cut-off is given here.

Assays:
[1] = biological target: T1, Gamma-secretase (Homo sapiens) (UniProt Q96BI3+Q9NZ42+Q8WW43+P49768+Q92542+P49810); assay: Inhibition of human gamma-secretase assessed as inhibition of amyloid beta 40 production using recombinant APP C100FLAG as substrate at 100 uM after 4 hrs by ELISA relative to control; format: protein-complex assay
In short: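 Purified human γ-secretase complex incubated with recombinant C100 FLAG substrate in 0.2% CHAPSO/HEPES, pH 7.5. Compound added from DMSO stock to a final 100 μM with 1% final DMSO. Reaction run 4 h at 37°C and stopped with 0.5% SDS. Aβ40 quantified by specific ELISA and expressed as percent inhibition versus DMSO control.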

[2] = biological target: T1, Gamma-secretase (Homo sapiens); assay: Inhibition of human gamma-secretase assessed as inhibition of notch1 processing at 100 uM using N100Flag as substrate by western blot analysis; format: protein-complex assay
Gamma-secretase = assay: Inhibition of gamma-secretase (unknown origin) assessed as inhibition of amyloid beta 42 production by cell-based assay; parameters: species or system Homo sapiens
[3] = biological target: T1, Gamma-secretase (Homo sapiens); assay: Inhibition of gamma-secretase (unknown origin) assessed as inhibition of amyloid beta 42 production at 100 uM by cell-based assay
[4] = Lipophilicity, logD of the compound; format: physicochemical; settings: octanol/water
[5] = Permeability of the compound from apical to basolateral side; format: ADME; settings: not told; read-out: permeability
[6] = Protein binding in human plasma; format: ADME, cell-free; settings: read-out: PPB (converted)
[7] = Metabolic stability of the compound in rat liver microsomes assessed as parent compound remaining after 60 mins; format: ADME; settings: read-out: Stability
[8] = Metabolic stability of the compound in human liver microsomes assessed as parent compound remaining after 60 mins; format: ADME; settings: read-out: Stability

SMILES	inhibition [1]	inhibition [2]	also measured
Cn1c(=O)c(-c2c(Cl)cccc2Cl)cc2cnc(NCc3ccccn3)nc21	59%	inactive	
CCCCCCNc1ncc2cc(-c3c(Cl)cccc3Cl)c(=O)n(C)c2n1	53%	Active	
CN1CCN(c2ncc3cc(-c4c(Cl)cccc4Cl)c(=O)n(C)c3n2)CC1	0%	inactive	inhibition [3]: 7%
Cn1c(=O)c(-c2c(Cl)cccc2Cl)cc2cnc(N3CCN(CC4CCCO4)CC3)nc21 (configuration not stated)	0%		
Cn1c(=O)c(-c2c(Cl)cccc2Cl)cc2cnc(N3CCN(c4ncccn4)CC3)nc21	0%		
Cn1c(=O)c(-c2c(Cl)cccc2Cl)cc2cnc(N3CCN(Oc4cccnc4)CC3)nc21	0%		inhibition [3]: 0%
Cn1c(=O)c(-c2ccc(Cl)cc2)cc2cnc(N3CCN(c4ccc(F)cc4)CC3)nc21	0%		
Cn1c(=O)c(-c2c(Cl)cccc2Cl)cc2cnc(N3CCN(c4ccc(F)cc4)CC3)nc21	68%	inactive	logD [4]: > 4; IC50 (Gamma-secretase): 2.7 µM; Papp A→B [5]: 0.1 ×10⁻⁶ cm/s; fraction unbound [6]: 0.011; remaining at 1 h [7]: 72%; remaining at 1 h [8]: 74%
Cn1c(=O)c(-c2c(Cl)cccc2Cl)cc2cnc(N3CCN(c4ccccn4)CC3)nc21	0%		
Cn1c(=O)c(-c2ccccc2)cc2cnc(N3CCN(c4ccc(F)cc4)CC3)nc21	14%	Active	
Cn1c(=O)c(-c2ccc(C(C)(C)C)cc2)cc2cnc(N3CCN(c4ccc(F)cc4)CC3)nc21	2%		
Cn1c(=O)c(-c2c(F)cccc2F)cc2cnc(N3CCN(c4ccc(F)cc4)CC3)nc21	20%	Active	
Cn1c(=O)ccc2cnc(N3CCN(c4ccc(F)cc4)CC3)nc21	0%		

Now from value to compound, other results behind:

inhibition [1]	inhibition [2]	SMILES	also measured
47%	inactive	CSc1ccc(Nc2ncc3cc(-c4c(Cl)cccc4Cl)c(=O)n(C)c3n2)cc1	IC50 (Gamma-secretase): 26 µM
47%	inactive	COc1ccc(Nc2ncc3cc(-c4c(Cl)cccc4Cl)c(=O)n(C)c3n2)cc1	
73%	Active	CC(C)N(Cc1cc(F)cc(F)c1)c1ncc2cc(-c3c(Cl)cccc3Cl)c(=O)n(C)c2n1	
48%	inactive	CN(CCc1ccccc1)c1ncc2cc(-c3c(Cl)cccc3Cl)c(=O)n(C)c2n1	
50%	inactive	CC(C)N(Cc1ccc(Cl)c(Cl)c1)c1ncc2cc(-c3c(Cl)cccc3Cl)c(=O)n(C)c2n1	
26%		Cn1c(=O)c(-c2c(Cl)cccc2Cl)cc2cnc(Nc3ccccc3)nc21	
90%	inactive	CC(C)N(Cc1ccccc1)c1ncc2cc(-c3c(Cl)cccc3Cl)c(=O)n(C)c2n1	logD [4]: > 4; Papp A→B [5]: 2.3 ×10⁻⁶ cm/s; fraction unbound [6]: 0.057; remaining at 1 h [7]: 4%; remaining at 1 h [8]: 72%
0%		Cn1c(=O)c(-c2c(Cl)cccc2Cl)cc2cnc(NCc3ccccc3)nc21	
0%	inactive	CC(C)Nc1ncc2cc(-c3c(Cl)cccc3Cl)c(=O)n(C)c2n1	
0%	inactive	CSc1cccc(Nc2ncc3cc(-c4c(Cl)cccc4Cl)c(=O)n(C)c3n2)c1	
12%		Cn1c(=O)c(-c2c(Cl)cccc2Cl)cc2cnc(Nc3ccc(C(F)(F)F)cc3)nc21	
